From ChEMBL document CHEMBL4406874, “One-pot synthesis of novel tert-butyl-4-substituted phenyl-1H-1,2,3-triazolo piperazine/piperidine carboxylates, potential GPR119 agonists” (Bioorg Med Chem Lett, 2019) come the findings set out here.

This test concerns the target T1, Glucose-dependent insulinotropic receptor (Homo sapiens, UniProt Q8TDV5).
T1 sequence (Q8TDV5 whole entry): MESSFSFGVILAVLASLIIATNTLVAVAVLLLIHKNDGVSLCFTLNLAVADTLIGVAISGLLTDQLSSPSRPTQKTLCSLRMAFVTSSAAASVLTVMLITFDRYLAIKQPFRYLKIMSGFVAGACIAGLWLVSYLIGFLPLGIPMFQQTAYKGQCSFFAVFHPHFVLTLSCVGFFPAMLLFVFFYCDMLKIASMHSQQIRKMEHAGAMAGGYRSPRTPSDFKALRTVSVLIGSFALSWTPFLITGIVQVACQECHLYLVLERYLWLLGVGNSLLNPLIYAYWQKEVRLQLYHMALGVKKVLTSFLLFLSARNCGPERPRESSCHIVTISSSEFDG
The test is described as follows: Agonist activity at recombinant human GPR119 expressed in HEK293 cells after 24 hrs by steady-glo luciferase assay. The class given is cell-based. In short, it runs like this: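 HEK-293 cells stably carrying GPR119 plus a CRE-luciferase reporter, seeded at 10,000 cells/well and cultured 24 h before compound addition at 0.1 nM to 1mM. DMSO served as negative control and AR231453 as reference agonist. Luciferase signal was read after a further 24 h as a surrogate for cAMP elevation.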
In the case of `CC(C)c1noc(C2CCN(c3ncnc(Nc4ccc(S(C)(=O)=O)cc4F)c3[N+](=O)[O-])CC2)n1`, the 50% effective concentration (EC50) was 4.78 nM.
With `CC(C)(C)OC(=O)N1CCC(OC(=O)c2cn(-c3ccc(Cl)c(C(F)(F)F)c3)nn2)CC1`, the EC50 was 12.3 nM.
The figure for `CC(C)(C)OC(=O)N1CCN(C(=O)c2cn(-c3ccc(C(F)(F)F)cc3Cl)nn2)CC1` is 8.78 nM; for `CC(C)(C)OC(=O)N1CCC(OC(=O)c2cn(-c3ccc(C(F)(F)F)cc3)nn2)CC1` it is 10.4 nM; for `CC(C)(C)OC(=O)N1CCN(C(=O)c2cn(-c3ccc(C#N)cc3F)nn2)CC1` it is 4.21 nM.
To `CC(C)(C)OC(=O)N1CCN(C(=O)c2cn(-c3ccc(S(C)(=O)=O)cc3)nn2)CC1` belongs 3.12 nM.
The figure for `CC(C)(C)OC(=O)N1CCN(C(=O)c2cn(-c3ccc(C(F)(F)F)cc3)nn2)CC1` is 13.6 nM; for `CC(C)(C)OC(=O)N1CCN(C(=O)c2cn(-c3nc4ccccc4s3)nn2)CC1` it is 7.12 nM.
For `CC(C)(C)OC(=O)N1CCC(OC(=O)c2cn(-c3ccc(C(F)(F)F)cc3Cl)nn2)CC1`, the EC50 turned out to be 11.1 nM.
With `CC(C)(C)OC(=O)N1CCC(OC(=O)c2cn(-c3ccc(C#N)cc3F)nn2)CC1`, the 50% effective concentration (EC50) stood at 3.59 nM.
To `CC(C)(C)OC(=O)N1CCC(OC(=O)c2cn(-c3nc4ccccc4s3)nn2)CC1` belongs 8.17 nM.
Take `CC(C)(C)OC(=O)N1CCC(OC(=O)c2cn(-c3ccc(S(C)(=O)=O)cc3)nn2)CC1`: the half-maximal effective concentration (EC50) turned out to be 3.67 nM.
To `CC(C)(C)OC(=O)N1CCN(C(=O)c2cn(-c3ccc(Cl)c(C(F)(F)F)c3)nn2)CC1` belongs 12.3 nM; to `CC(C)(C)OC(=O)N1CCC(OC(=O)c2cn(-c3ccc(S(C)(=O)=O)cc3F)nn2)CC1`, 14 nM; to `CC(C)(C)OC(=O)N1CCN(C(=O)c2cn(-c3ccc(S(C)(=O)=O)cc3F)nn2)CC1`, 12.4 nM.
